For twelve compounds, MIC results are on record in ChEMBL document CHEMBL3272149, “Synthesis and antibacterial activity of some derivatives of tolypomycinone. Relationship between structure and activity in ansamycins” (J Med Chem, 1977).

As a reminder, the MIC is the least concentration at which growth counts as inhibited.

What all share (format): functional
In one assay the test system is Klebsiella pneumoniae. Kind of assay: Antibacterial activity against Klebsiella pneumoniae Ottaviani assessed as inhibition of visible growth after 24 hrs by serial dilution method.
The next assay relates to Escherichia coli. Kind of assay: Antibacterial activity against Escherichia coli MC/35 assessed as inhibition of visible growth after 24 hrs by serial dilution method. The following applies: MC/35, 24 h.
Assay [1] relates to Salmonella enterica subsp. enterica serovar Paratyphi B. As to the kind of experiment: Antibacterial activity against Salmonella paratyphi B 0248 K assessed as inhibition of visible growth after 24 hrs by serial dilution method. Put shortly: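 Broth tube serial dilution in Brain Heart Infusion medium; inoculum 10^6 cells/mL; incubation 24 h at 35 °C; MIC taken as the lowest antibiotic concentration that prevented visible growth.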

The subject of the next assay is Staphylococcus aureus. Kind of assay: Antibacterial activity against Staphylococcus aureus 209 P(FDA) assessed as inhibition of visible growth after 24 hrs by serial dilution method.

≈ marks a conversion by molar mass, not a printed value.

Turning to `CO[C@H]1/C=C/O[C@@]2(C)Oc3c(C)c(O)c4c(c3C2=O)C(=O)C(NCC2CCCN(C)C2)=C(NC(=O)/C(C)=C\C(=O)[C@@H]2C[C@@H]2[C@H](O)[C@@H](C)[C@@H](O)[C@@H](C)[C@H](OC(C)=O)[C@@H]1C)C4=O` (some centres undefined), the MIC in the assay with Klebsiella pneumoniae was determined as 12 µg/mL (≈ 14.4 µM); with Escherichia coli it was 12 µg/mL (≈ 14.4 µM); in assay [1] it was 12 µg/mL (≈ 14.4 µM); in the assay with Staphylococcus aureus, 0.025 µg/mL (≈ 0.0299 µM).

With `CO[C@H]1/C=C/O[C@@]2(C)Oc3c(C)c(O)c4c(O)c(c(/C=N/N5CCN(C)CC5)c(O)c4c3C2=O)NC(=O)/C(C)=C\C=C\[C@H](C)[C@H](O)[C@@H](C)[C@@H](O)[C@@H](C)[C@H](OC(C)=O)[C@@H]1C` [RIFAMPIN], the MIC in the assay with Klebsiella pneumoniae was 25 µg/mL (≈ 30.4 µM); in the assay on Escherichia coli, 6 µg/mL (≈ 7.29 µM); in assay [1] it was 12 µg/mL (≈ 14.6 µM); in the assay on Staphylococcus aureus, 0.025 µg/mL (≈ 0.0304 µM).

As to `CO[C@H]1/C=C/O[C@@]2(C)Oc3c(C)c(O)c4c(c3C2=O)C(=O)C(NCCCN2CCN(C)CC2)=C(NC(=O)/C(C)=C\C(=O)[C@@H]2C[C@@H]2[C@H](O)[C@@H](C)[C@@H](O)[C@@H](C)[C@H](OC(C)=O)[C@@H]1C)C4=O`, the MIC in the assay on Klebsiella pneumoniae is 25 µg/mL (≈ 28.9 µM); with Escherichia coli, 12 µg/mL (≈ 13.9 µM); in assay [1] it was 3 µg/mL (≈ 3.47 µM); with Staphylococcus aureus it was 0.025 µg/mL (≈ 0.0289 µM).

For the compound `COC(CCNC1=C2NC(=O)/C(C)=C\C(=O)[C@@H]3C[C@@H]3[C@H](O)[C@@H](C)[C@@H](O)[C@@H](C)[C@H](OC(C)=O)[C@H](C)[C@@H](OC)/C=C/O[C@@]3(C)Oc4c(C)c(O)c(c(c4C3=O)C1=O)C2=O)OC`, the MIC with Klebsiella pneumoniae is 50 µg/mL (≈ 60.5 µM); in the assay with Escherichia coli it was 25 µg/mL (≈ 30.2 µM); in assay [1], 25 µg/mL (≈ 30.2 µM); in the assay on Staphylococcus aureus it was 0.005 µg/mL (≈ 0.00605 µM).

Consider `CO[C@H]1/C=C/O[C@@]2(C)Oc3c(C)c(O)c4c(O)c(cc(O)c4c3C2=O)NC(=O)/C(C)=C\C=C\[C@H](C)[C@H](O)[C@@H](C)[C@@H](O)[C@@H](C)[C@H](OC(C)=O)[C@@H]1C` [RIFAMYCIN], for which the minimal inhibitory concentration (MIC) is 100 µg/mL (≈ 143 µM) with Klebsiella pneumoniae, 100 µg/mL (≈ 143 µM) with Escherichia coli, 100 µg/mL (≈ 143 µM) in assay [1] and below 0.005 µg/mL in the assay on Staphylococcus aureus.

Consider `COC1/C=C/OC2(C)Oc3c(C)c(O)c4c(c3C2=O)C(=O)C=C(NC(=O)/C(C)=C\C(=O)C2CC2C(O)C(C)C(O)C(C)C(OC(C)=O)C1C)C4=O` (centres undefined) [TOLYPOMYCINONE], for which, in the assay with Staphylococcus aureus, the minimal inhibitory concentration (MIC) came out at 0.5 µg/mL (≈ 0.704 µM).

`CO[C@H]1/C=C/O[C@@]2(C)Oc3c(C)c(O)c4c(c3C2=O)C(=O)C(NCc2ccccc2)=C(NC(=O)C(C)(NCc2ccccc2)CC(=O)[C@@H]2C[C@@H]2[C@H](O)[C@@H](C)[C@@H](O)[C@@H](C)[C@H](OC(C)=O)[C@@H]1C)C4=O` (some centres undefined): in the assay with Staphylococcus aureus, the MIC came out at 0.25 µg/mL (≈ 0.271 µM).

Take `CO[C@H]1/C=C/O[C@@]2(C)Oc3c(C)c(O)c4c(c3C2=O)C(=O)C=C(NC(=O)C(C)CC(=O)[C@@H]2C[C@@H]2[C@H](O)[C@@H](C)[C@@H](O)[C@@H](C)[C@H](OC(C)=O)[C@@H]1C)C4=O` (some centres undefined): in the assay with Staphylococcus aureus, the MIC came to 0.5 µg/mL (≈ 0.702 µM).

With `CNC1=C2NC(=O)C(C)CC(=O)[C@@H]3C[C@@H]3[C@H](O)[C@@H](C)[C@@H](O)[C@@H](C)[C@H](OC(C)=O)[C@H](C)[C@@H](OC)/C=C/O[C@@]3(C)Oc4c(C)c(O)c(c(c4C3=O)C1=O)C2=O` (some centres undefined), the MIC in the assay on Staphylococcus aureus was determined as 0.5 µg/mL (≈ 0.675 µM).

For the compound `CO[C@H]1/C=C/O[C@@]2(C)Oc3c(C)c(O)c4c(c3C2=O)C(=O)C(NC2CCCCC2)=C(NC(=O)/C(C)=C\C(=O)[C@@H]2C[C@@H]2[C@H](O)[C@@H](C)[C@@H](O)[C@@H](C)[C@H](OC(C)=O)[C@@H]1C)C4=O`, the MIC with Staphylococcus aureus stood at 0.25 µg/mL (≈ 0.31 µM).

`CO[C@H]1/C=C/O[C@@]2(C)Oc3c(C)c(O)c4c(c3C2=O)C(=O)C(NCc2ccccc2)=C(NC(=O)/C(C)=C\C(=O)[C@@H]2C[C@@H]2[C@H](O)[C@@H](C)[C@@H](O)[C@@H](C)[C@H](OC(C)=O)[C@@H]1C)C4=O`: the MIC in the assay on Staphylococcus aureus was below 0.005 µg/mL.

For the compound `CO[C@H]1/C=C/O[C@@]2(C)Oc3c(C)c(O)c4c(c3C2=O)C(=O)C(NCCCN2CCC(=O)C2)=C(NC(=O)/C(C)=C\C(=O)[C@@H]2C[C@@H]2[C@H](O)[C@@H](C)[C@@H](O)[C@@H](C)[C@H](OC(C)=O)[C@@H]1C)C4=O`, the figures for the MIC (in the assay on Escherichia coli; in assay [1]; with Staphylococcus aureus) were 50 µg/mL (≈ 58.8 µM), 25 µg/mL (≈ 29.4 µM) and 0.005 µg/mL (≈ 0.00588 µM), respectively.
